Source: PubChem BioAssay (Broad Institute)
Cneo AK release: Cryptococcus neoformans cell lysis inducers, primary screen, AK release luminescence, single concentration. C. neoformans lysis, adenylate kinase release luminescence, 4 h; normalised: neutral wells 0, clomiphene wells 100. lysis activity, % at 15 µM. AID 651654, 2012. 360,000 tested, 0.2% active;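 active = mean lysis activity across replicates of at least 80%, whatever share of replicates individually reach that level; inactive = mean lysis activity below 80%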
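Schedule: static 4 h at 37 °C with compound, 1 h detection; system: C. neoformans cells; benchmarks: Clomiphene as positive control; buffer or medium: fresh YPD medium; measure: luminescence rise reflecting yeast cell lysis; measured by: luminescent adenylate kinase detection reagent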
Statin myotox sup: suppressors of statin myotoxicity in C2C12 myotubes, primary screen, cell-based, single point, plate reader | C2C12 myotubes + simvastatin, ATP luminescence, 48 h; scaled: DMSO 0, geranylgeraniol control 100 | 330,000 tested, 0.78% active | AID 602340, 2012 | rescue of ATP level, % at 7.49 µM;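 active = mean ATP rescue above about 67%, or every replicate alone reaching that limit, limit read from the data, passing the limit was not always enough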;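 also: myotubes were challenged with 10 µM simvastatin during compound exposure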
Mot1-301 SUMO: yeast Mot1-301 growth rescue at high temperature, primary screen, SUMOylation pathway inhibitor project, S. cerevisiae, ATP luminescence, 38.5C | growth rescue, % at 18.8 µM | AID 2716, 2010 | S. cerevisiae Mot1-301 growth rescue; percent above DMSO median, 100 means doubled | 320,000 tested, 1% active;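 active = every valid replicate shows activation above 250% relative to neutral control wells; inactive = the rest, any valid replicate at or below 250%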;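 also: OY570 slx delta 5 strain wells were the positive control but not used for scaling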
An asterisk follows results filed as active; ? = inconclusive; nt = not tested or not shown. Most compounds without a hit are left out; they make up all but 1.5% or so of the library.

SMILES | Cneo AK release | Statin myotox sup | Mot1-301 SUMO
O=C(Nc1cccc(F)c1)N1C[C@@H]2[C@H](c3ccccc31)[C@H](CO)N2C(=O)c1cccnc1 | -7.2 | -11.6 | nt
CO[C@H](CN(C)Cc1ccc2c(c1)OCO2)[C@@H](C)CN(C(=O)c1ccccc1)[C@@H](C)CO | 104.1* | 5.8 | nt
CCC(=O)N(C)C[C@@H]1Oc2cc(C#CC(C)(C)O)ccc2S(=O)(=O)N([C@H](C)CO)C[C@@H]1C | -0.1 | -21.4 | nt
O=CN1CCC(=O)N(Cc2ccccc2)c2ccccc21 | 1.2 | 109.4* | -0.2
CN1C(=O)c2cc(NC(=O)c3cccc(F)c3)ccc2OC[C@H]2O[C@@H](CC(=O)NCc3ccccc3)CC[C@H]21 | -6.2 | 3.1 | nt
CO[C@@H]1CN(C)C(=O)c2cc(NS(=O)(=O)c3ccc(C)cc3)ccc2OC[C@H](C)NC[C@@H]1C | -1.1 | 1.8 | nt
Cc1ccc2c(C)c(C(=O)N(C)C(C)c3ccon3)oc2c1C (centres undefined) | -0.3 | 9.5 | -6.5
C[C@H](CO)N1C[C@H](C)[C@@H](CN(C)S(=O)(=O)c2cn(C)cn2)Oc2ccc(NC(=O)Cc3cn(C)c4ccccc34)cc2C1=O | 2.0 | -13.4 | nt
CCCNC(=O)N(C)C[C@@H]1Oc2ncc(C#CCc3ccccc3)cc2C(=O)N([C@@H](C)CO)C[C@@H]1C | 96.8* | 17.2 | nt
C[C@@H]1CN([C@@H](C)CO)C(=O)Cc2cc(NC(=O)CCCCCC(=O)Nc3ccccc3N)ccc2O[C@H]1CN(C)Cc1ccccc1 | 0.2 | ? | nt
CCCOc1c(Br)cc(C(N)=O)cc1OCC | nt | nt | 315.9*
C[C@@H]1CN([C@H](C)CO)C(=O)c2cc(C#CC3CCCC3)cnc2O[C@@H]1CN(C)Cc1ccncc1 | 6.5 | -21.3 | nt
C[C@@H]1CN([C@H](C)CO)C(=O)c2cccc(NC(=O)Nc3ccccc3)c2O[C@H]1CN(C)S(=O)(=O)c1cn(C)cn1 | 38.2 | nt | nt
COc1ccc(S(=O)(=O)Nc2cc3c4c(oc3c3ccccc23)CCCC4=O)cc1 | 1.7 | 76.8* | -9.5
O=C(CNS(=O)(=O)c1cccc2nsnc12)NCCc1ccccc1 | 3.8 | 3.8 | 13.5
O=C(Nc1ccccc1)Nc1ccc2c(c1)[C@@H]1C[C@@H](CC(=O)N3CCCCC3)O[C@@H](CO)[C@@H]1O2 | 1.9 | 8.3 | nt
CC1Cc2ccccc2N1C(=O)CN1CCN(S(=O)(=O)c2ccc3c(c2)OCCCO3)CC1 (centres undefined) | -0.2 | 4.8 | nt
C#CCOC(=O)c1ccccc1C(=O)N(CC)CC | -0.5 | 103.8* | -1.6
C=CCn1c(=O)c(C(=O)Nc2ccc(C)cn2)c(O)c2ccccc21 | -0.7 | -6.4 | 7.6
CC(C)CN(CC(C)C)S(=O)(=O)N1CCC(C(=O)N2CCc3ccccc3C2)CC1 | 3.2 | nt | -2.1
O=C(c1cc(-c2ccccc2)on1)N1CCN(c2ccccc2)CC1 | -0.6 | 1.0 | 85.6
Cc1ccc(S(=O)(=O)N2CCOCC2)cc1C(=O)NC1CCCC1 | -3.3 | 5.4 | 240.1
C#CCNC(=O)C1=C[C@H](c2cn(C(C)=O)c3ccccc23)C[C@H](OCCCCO)O1 | 44.5 | nt | nt
CCCNC(=O)Nc1ccc2c(c1)C(=O)N(C)[C@H]1CC[C@@H](CC(=O)NCC3CCCCC3)O[C@H]1CO2 | -1.8 | -17.6 | nt
C[C@@H]1CN([C@@H](C)CO)S(=O)(=O)c2ccc(C3=CCCC3)cc2O[C@H]1CN(C)C | 1.3 | -5.6 | nt
SMILES | Cneo AK release | Statin myotox sup | Mot1-301 SUMO
CC(=O)Nc1ccc(S(=O)(=O)NNC(=O)c2cc3c4ccccc4n(C)c3s2)cc1 | 0.0 | 192.9* | nt
Cc1cc(NC(=O)c2cc(-c3ccc(OC(C)C)cc3)nc3ccccc23)no1 | -1.1 | nt | 311.9*
C[C@H](CO)N1C[C@H](C)[C@@H](CN(C)S(=O)(=O)c2cn(C)cn2)Oc2ccc(NS(=O)(=O)c3ccc(Cl)cc3)cc2CC1=O | 0.0 | 11.9 | nt
Cc1ccc(-n2c(N)c(C#N)c(-c3ccc(Cl)cc3)c(C#N)c2=O)cc1 | -1.4 | 4.6 | -3.7
COc1ccc(S(=O)(=O)n2nc(OC(=O)C3CCCCC3)cc2N)cc1 | 0.7 | 105.8* | 22.7
CCCNC(=O)c1ccc(N2CC3CC(C2)c2cccc(=O)n2C3)c(NC(=O)Nc2ccc(CC)cc2)c1 (centres undefined) | 0.6 | 0.2 | -2.3
CCCNC(=O)N1C[C@H](C)[C@@H](OC)CN(C)C(=O)c2ccc(NS(C)(=O)=O)cc2OC[C@H]1C | 3.0 | -0.2 | nt
C[C@H](CO)N1C[C@H](C)[C@@H](CN(C)S(=O)(=O)c2ccc(Cl)cc2)Oc2c(NS(=O)(=O)c3ccc(F)cc3)cccc2C1=O | 126.6* | nt | nt
CN(C)S(=O)(=O)N1CCN(C(=O)N2CCCCC2)CC1 | 4.5 | -7.4 | 39.7
CCCNC(=O)C[C@@H]1C[C@H]2c3cc(NC(=O)Nc4ccc(F)cc4)ccc3O[C@H]2[C@H](CO)O1 | 1.2 | 2.1 | nt
COc1cc2c(cc1OC)C(C)N(C(=O)Nc1ccccc1)CC2 (centres undefined) | 1.7 | -9.6 | 6.0
C=CCNc1nc2ccccc2c(=O)[nH]1 | 0.4 | -6.2 | -15.4
Cc1cc(NS(=O)(=O)c2ccc(Cl)cc2)nn1CC(=O)NCc1ccco1 | -0.7 | 97.8* | 2.5
N#Cc1cn(CCCOc2ccccc2)c2ccccc12 | -0.5 | -6.8 | -5.4
C[C@H](CO)N1C[C@H](C)[C@H](CN(C)Cc2ccc(C(=O)O)cc2)OCCCC[C@H](C)Oc2ccc(NC(=O)Nc3ccccc3)cc2C1=O | 1.4 | -4.0 | nt
C[C@H]1CN([C@@H](C)CO)C(=O)CCCn2cc(nn2)CO[C@H]1CN(C)Cc1ccc(C(F)(F)F)cc1 | 30.3 | -7.1 | nt
CN1C[C@@H]2[C@H](c3ccccc31)[C@H](CO)N2C(=O)Nc1ccccc1 | 3.2 | -0.5 | nt
CNC(=O)COC(=O)c1nc(-n2nc(C)cc2C)ccc1Cl | 1.4 | 80.0* | -4.7
COc1ccccc1NC(=O)N[C@@H]1CC[C@@H](CCNC(=O)Cc2ccccn2)O[C@@H]1CO | 2.0 | 3.2 | nt
C[C@@H](NC(=O)C[C@@H]1C=C[C@H](NC(=O)Nc2ccc3c(c2)OCO3)[C@@H](CO)O1)c1ccccc1 | 11.0 | 3.4 | nt
COc1ccccc1CNC(=O)C[C@@H]1CC[C@@H]2[C@H](COC[C@H](O)CN2C(=O)Nc2ccc(C(F)(F)F)cc2)O1 | 37.2 | -32.0 | nt
Cc1c(C(=O)N2CCc3ccccc32)oc2c1C(=O)CC(C)(C)C2 | -2.3 | 112.1* | nt
COC(=O)c1scc(C)c1NC(=O)C1CCCCC1 | 0.4 | 83.1* | -30.1
CC(=O)c1c(N2CCN(c3ccc(F)cc3)CC2)nc(=S)n(Cc2ccccc2)c1C | 0.2 | -4.2 | -7.1
Cc1ccc(NC(=S)N(CCN(C)C)Cc2cc3cccc(C)c3[nH]c2=O)cc1 | 0.4 | 113.8* | 5.2
COc1ccccc1C(C[N+](=O)[O-])c1c[nH]c2ccccc12 (centres undefined) | nt | 9.9 | -14.8
